Data from ChEMBL document CHEMBL5120908, “Diterpenoid Constituents of Psiadia punctulata and Evaluation of Their Antimicrobial Activity” (2022).
Values after ≈ are worked out from the molar mass of the structure shown. Active and inactive are the calls of the source. The calls are words filed in the database; no cut-off is given here.

Key:
Treponema denticola [1] = assay: Potentiation of antimicrobial activity against Treponema denticola ATCC 35405 assessed as chlorhexidine MIC at 50 ug/ml incubated for 48 hrs by checkerboard assay; assay type: functional; conditions: dose 50 µg/ml
Summary of the method: (§1)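 Checkerboard: psiadin at 0, 25, 50, 100, 200 μg/mL crossed with chlorhexidine at 5, 2.5, 1.25, 0.6, 0.3, 0 μg/mL. Broth microdilution MIC was read as the lowest concentration with no visible growth (A600). L. plantarum grew in MRS and T. denticola in BHI, both anaerobic at 37 °C. S. aureus and S. mutans grew in aerobic BHI at 37 °C. FIC index calculated from combination versus single-agent MICs.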

Staphylococcus aureus [2] = assay: Potentiation of antimicrobial activity against Staphylococcus aureus ATCC 23235 assessed as chlorhexidine MIC at 25 ug/ml incubated for 48 hrs by checkerboard assay; assay type: functional; conditions: dose 25 µg/ml; summary of the method: as §1
Treponema denticola [3] = assay: Antibacterial activity against Treponema denticola ATCC 35405 incubated for 48 hrs by spectrophotometric analysis; assay type: functional
Summary of the method: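 Broth microdilution MIC: fractions tested at 20–200 μg/mL and pure compounds at 10–200 μg/mL, each with 0.5 × 10^5 CFU/mL inoculum. S. aureus and S. mutans grew aerobically in BHI at 37 °C for 24 h. T. denticola grew anaerobically in BHI at 37 °C for 48 h. Read by A600. MIC is the lowest concentration inhibiting visible growth. Blank and DMSO vehicle controls were included; triplicate.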

Streptococcus mutans [4] = assay: Potentiation of antimicrobial activity against Streptococcus mutans ATCC 25175 assessed as chlorhexidine MIC at 100 ug/ml incubated for 48 hrs by checkerboard assay; assay type: functional; conditions: dose 100 µg/ml; summary of the method: as §1
Streptococcus mutans [5] = assay: Antibiofilm activity against Streptococcus mutans ATCC 25175 at 50 to 100 ug/ml measured after 24 hrs by crystal violet staining method; conditions: dose 50-100 µg/ml
Staphylococcus aureus [6] = assay: Synergistic antimicrobial activity against Staphylococcus aureus ATCC 23235 assessed as fractional inhibitory concentration at 50 ug/ml incubated for 48 hrs in presence of chlorhexidine by checkerboard assay; assay type: functional; conditions: dose 50 µg/ml; summary of the method: as §1
Staphylococcus aureus [7] = assay: Potentiation of antimicrobial activity against Staphylococcus aureus ATCC 23235 assessed as chlorhexidine MIC at 200 ug/ml incubated for 48 hrs by checkerboard assay; assay type: functional; conditions: dose 200 µg/ml; summary of the method: as §1
Treponema denticola [8] = assay: Potentiation of antimicrobial activity against Treponema denticola ATCC 35405 assessed as chlorhexidine MIC at 25 ug/ml incubated for 48 hrs by checkerboard assay; assay type: functional; conditions: dose 25 µg/ml; summary of the method: as §1
[9] = test system: Lactiplantibacillus plantarum; assay: Potentiation of antimicrobial activity against Lactobacillus plantarum ATCC 8014 assessed as chlorhexidine MIC at 100 ug/ml incubated for 48 hrs by checkerboard assay; assay type: functional; conditions: dose 100 µg/ml; summary of the method: as §1
[10] = test system: Lactiplantibacillus plantarum; assay: Potentiation of antimicrobial activity against Lactobacillus plantarum ATCC 8014 assessed as chlorhexidine MIC at 25 ug/ml incubated for 48 hrs by checkerboard assay; assay type: functional; conditions: dose 25 µg/ml; summary of the method: as §1
Streptococcus mutans [11] = assay: Antibacterial activity against Streptococcus mutans ATCC 25175 assessed as inhibition of efflux pump by measuring increase in accumulation of ethidium bromide at 25 to 50 ug/ml and measured after 60 mins by fluorescence assay; assay type: functional, organism-based; conditions: dose 25-50 µg/ml, DDE = dose-dependent effect
Summary of the method: (§2)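 EtBr accumulation in S. mutans grown overnight in BHI at 37 °C. Cells were washed twice and resuspended in PBS at OD600 0.6 with 0.4% glucose and 2 μg/mL EtBr (final). Psiadin was tested at 25 and 50 μg/mL, chlorhexidine at 0.6 μg/mL, and psiadin combined with chlorhexidine. DMSO and MeOH (0.5% each) served as negative controls. Fluorescence (ex 525/em 605 nm) was read every 60 s for 60 min at 37 °C.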

Staphylococcus aureus [12] = assay: Potentiation of antimicrobial activity against Staphylococcus aureus ATCC 23235 assessed as chlorhexidine MIC at 100 ug/ml incubated for 48 hrs by checkerboard assay; assay type: functional; conditions: dose 100 µg/ml; summary of the method: as §1
Streptococcus mutans [13] = assay: Potentiation of antimicrobial activity against Streptococcus mutans ATCC 25175 assessed as chlorhexidine MIC at 25 ug/ml incubated for 48 hrs by checkerboard assay; assay type: functional; conditions: dose 25 µg/ml; summary of the method: as §1
Streptococcus mutans [14] = assay: Potentiation of antimicrobial activity against Streptococcus mutans ATCC 25175 assessed as chlorhexidine MIC at 200 ug/ml incubated for 48 hrs by checkerboard assay; assay type: functional; conditions: dose 200 µg/ml; summary of the method: as §1
Staphylococcus aureus [15] = assay: Antibacterial activity against Staphylococcus aureus ATCC 23235 incubated for 48 hrs by spectrophotometric analysis; assay type: functional
Staphylococcus aureus [16] = assay: Synergistic antimicrobial activity against Staphylococcus aureus ATCC 23235 assessed as fractional inhibitory concentration at 25 ug/ml incubated for 48 hrs in presence of chlorhexidine by checkerboard assay; assay type: functional; conditions: dose 25 µg/ml; summary of the method: as §1
Treponema denticola [17] = assay: Potentiation of antimicrobial activity against Treponema denticola ATCC 35405 assessed as chlorhexidine MIC at 100 ug/ml incubated for 48 hrs by checkerboard assay; assay type: functional; conditions: dose 100 µg/ml; summary of the method: as §1
Streptococcus mutans [18] = assay: Antibacterial activity against Streptococcus mutans ATCC 25175 assessed as inhibition of efflux pump by measuring increase in accumulation of ethidium bromide at 50 ug/ml and measured after 60 mins in presence of chlorhexidine by fluorescence assay; assay type: functional, organism-based; conditions: dose 50.0 µg/ml; summary of the method: as §2
Streptococcus mutans [19] = assay: Antibacterial activity against Streptococcus mutans ATCC 25175 incubated for 48 hrs by spectrophotometric analysis; assay type: functional
Staphylococcus aureus [20] = assay: Potentiation of antimicrobial activity against Staphylococcus aureus ATCC 23235 assessed as chlorhexidine MIC at 50 ug/ml incubated for 48 hrs by checkerboard assay; assay type: functional; conditions: dose 50 µg/ml; summary of the method: as §1
Streptococcus mutans [21] = assay: Potentiation of antimicrobial activity against Streptococcus mutans ATCC 25175 assessed as chlorhexidine MIC at 50 ug/ml incubated for 48 hrs by checkerboard assay; assay type: functional; conditions: dose 50 µg/ml; summary of the method: as §1
Streptococcus mutans [22] = assay: Synergistic antimicrobial activity against Streptococcus mutans ATCC 25175 assessed as fractional inhibitory concentration incubated for 48 hrs in presence of chlorhexidine by checkerboard assay; assay type: functional; conditions: time 24 hrs; in the assay text read “24 hrs” for “48 hrs”; summary of the method: as §1
Treponema denticola [23] = assay: Potentiation of antimicrobial activity against Treponema denticola ATCC 35405 assessed as chlorhexidine MIC at 200 ug/ml incubated for 48 hrs by checkerboard assay; assay type: functional; conditions: dose 200 µg/ml; summary of the method: as §1
[24] = test system: Lactiplantibacillus plantarum; assay: Potentiation of antimicrobial activity against Lactobacillus plantarum ATCC 8014 assessed as chlorhexidine MIC at 200 ug/ml incubated for 48 hrs by checkerboard assay; assay type: functional; conditions: dose 200 µg/ml; summary of the method: as §1
[25] = test system: Lactiplantibacillus plantarum; assay: Potentiation of antimicrobial activity against Lactobacillus plantarum ATCC 8014 assessed as chlorhexidine MIC at 50 ug/ml incubated for 48 hrs by checkerboard assay; assay type: functional; conditions: dose 50 µg/ml; summary of the method: as §1
[26] = test system: Lactiplantibacillus plantarum; assay: Antibacterial activity against Lactobacillus plantarum ATCC 8014 incubated for 48 hrs by checkerboard assay; assay type: functional; summary of the method: as §1
Streptococcus mutans [27] = assay: Antibacterial activity against Streptococcus mutans ATCC 25175 assessed as inhibition of efflux pump by measuring […] in accumulation of ethidium bromide at 0.6 ug/ml and measured after 60 mins by fluorescence assay; assay type: functional, organism-based; conditions: dose 0.6 µg/ml; summary of the method: as §2
Streptococcus mutans [28] = assay: Antibacterial activity against Streptococcus mutans ATCC 25175 incubated for 48 hrs by checkerboard assay; assay type: functional; summary of the method: as §1
Treponema denticola [29] = assay: Antibacterial activity against Treponema denticola ATCC 35405 incubated for 48 hrs by checkerboard assay; assay type: functional; summary of the method: as §1
Staphylococcus aureus [30] = assay: Antibacterial activity against Staphylococcus aureus ATCC 23235 incubated for 48 hrs by checkerboard assay; assay type: functional; summary of the method: as §1

C=C1C[C@]23CC[C@@H]4C(CO)(CO)CC(=O)C[C@@]4(C)[C@@H]2CC[C@H]1C3
MIC (Treponema denticola [1]): 2.5 µg/mL
MIC (Staphylococcus aureus [2]): 1.25 µg/mL
MIC (Treponema denticola [3]): 100 µg/mL (≈ 314 µM)
MIC (Streptococcus mutans [4]): 0.6 µg/mL
Activity (Streptococcus mutans [5]): Active
FIC (Staphylococcus aureus [6]): 0.9
MIC (Staphylococcus aureus [7]): 0.3 µg/mL
MIC (Treponema denticola [8]): 2.5 µg/mL
MIC [9]: 10 µg/mL
MIC [10]: 10 µg/mL
Activity (Streptococcus mutans [11]): Dde
MIC (Staphylococcus aureus [12]): 0.6 µg/mL
MIC (Streptococcus mutans [13]): 1.25 µg/mL
MIC (Streptococcus mutans [14]): 0.3 µg/mL
MIC (Staphylococcus aureus [15]): 125 µg/mL (≈ 393 µM)
FIC (Staphylococcus aureus [16]): 0.7
MIC (Treponema denticola [17]): 2.5 µg/mL
Activity (Streptococcus mutans [18]): Active
MIC (Streptococcus mutans [19]): 140 µg/mL (≈ 440 µM)
MIC (Staphylococcus aureus [20]): 1.25 µg/mL
MIC (Streptococcus mutans [21]): 0.6 µg/mL
FIC (Streptococcus mutans [22]): 0.85
MIC (Treponema denticola [23]): 1.25 µg/mL
MIC [24]: 2.5 µg/mL
MIC [25]: 10 µg/mL

N=C(NCCCCCCNC(=N)NC(=N)Nc1ccc(Cl)cc1)NC(=N)Nc1ccc(Cl)cc1 [CHLORHEXIDINE]
MIC [26]: 10 µg/mL
Activity (Streptococcus mutans [27]): Active
MIC (Streptococcus mutans [28]): 1.25 µg/mL
MIC (Treponema denticola [29]): 2.2 µg/mL
MIC (Staphylococcus aureus [30]): 2.5 µg/mL

COc1c(OC)c(O)c2c(=O)cc(-c3ccc(O)cc3)oc2c1OC [XANTHOMICROL]
MIC (Treponema denticola [3]): 200 µg/mL (≈ 581 µM)
MIC (Staphylococcus aureus [15]): > 250 µg/mL
MIC (Streptococcus mutans [19]): 180 µg/mL (≈ 523 µM)
